Experimental data published in ChEMBL document CHEMBL1123290, “Synthesis, antimalarial activity, and quantitative structure-activity relationships of tebuquine and a series of related 5-[(7-chloro-4-quinolinyl)amino]-3-[(alkylamino)methyl] [1,1'-biphenyl]-2-ols and N omega-oxides” (1986).

How the values were obtained:
Assay type in all cases: functional
Plasmodium berghei [1] = assay: Antimalarial activity as 60-day survivors in infected mice (Mus musculus) after single 320mg/kg subcutaneous dose 72 hr post infection
Procedure, shortened: (§1)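 Mice were infected with a normal drug-sensitive Plasmodium berghei strain. At 72 h postinfection each received one subcutaneous dose of compound dissolved or suspended in peanut oil, in five-mouse groups per dose. The read-out was the number of mice alive at 60 days postinfection, which were scored as cured.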

Plasmodium berghei [2] = assay: Change in mean survival time for control (average 6.2 days) versus treated mice (Mus musculus) 72 hrs after 5 mg/kg subcutaneous dose
Plasmodium berghei [3] = assay: Change in mean survival time for control (average 6.2 days) versus treated mice (Mus musculus) 72 hrs after 160 mg/kg subcutaneous dose
Plasmodium berghei [4] = assay: Change in mean survival time for control (average 6.2 days) versus treated mice (Mus musculus) 72 hrs after 20 mg/kg subcutaneous dose
Plasmodium berghei [5] = assay: Change in mean survival time for control (average 6.2 days) versus treated mice (Mus musculus) 72 hrs after […] subcutaneous dose
Plasmodium berghei [6] = assay: Change in mean survival time for control (average 6.2 days) versus treated mice (Mus musculus) 72 hrs after 320 mg/kg subcutaneous dose
Mus musculus [7] = assay: Antimalarial activity, administered as a single subcutaneous dose of 80 mg/kg, 72 hrs post infection measured as number of mice (Mus musculus) surviving at 60 days post infection; procedure, shortened: as §1
Plasmodium berghei [8] = assay: Antimalarial activity in primary screen
Plasmodium berghei [9] = assay: (§2) Change in mean survival time for control (average 6.2 days) versus treated mice (Mus musculus) 72 hrs after […] subcutaneous dose
Mus musculus [10] = assay: Antimalarial activity, administered as a single subcutaneous dose of 640 mg/kg, 72 hrs post infection measured as number of mice (Mus musculus) surviving at 60 days post infection; procedure, shortened: as §1
Plasmodium berghei [11] = assay: Change in mean survival time for control (average 6.2 days) versus treated mice (Mus musculus) 72 hrs after 10 mg/kg subcutaneous dose
Plasmodium berghei [12] = assay: Antimalarial activity as 60-day survivors in infected mice (Mus musculus) after single 20 mg/kg subcutaneous dose 72hr post infection; procedure, shortened: as §1
Mus musculus [13] = assay: Antimalarial activity, administered as a single subcutaneous dose of 40 mg/kg, 72 hrs post infection measured as number of mice (Mus musculus) surviving at 60 days post infection; procedure, shortened: as §1
Plasmodium berghei [14] = assay: Antimalarial activity as 60-day survivors in Plasmodium berghei infected mice (Mus musculus) after single 160mg/kg subcutaneous dose 72 hr post infection; procedure, shortened: as §1
Plasmodium berghei [15] = assay: Change in mean survival time for control (average 6.2 days) versus treated mice (Mus musculus) after 40 mg/kg subcutaneous dose
Plasmodium berghei [16] = assay: Change in mean survival time for control (average 6.2 days) versus treated mice (Mus musculus) after 160 mg/kg subcutaneous dose
Plasmodium berghei [17] = assay: Change in mean survival time in control (average 6.2 days) versus treated mice (Mus musculus) after 80 mg/kg subcutaneous dose
Plasmodium berghei [18] = assay: Change in mean survival time for control (average 6.2 days) versus treated mice (Mus musculus) after 20 mg/kg subcutaneous dose
Plasmodium berghei [19] = assay: as §2; remark: listed apart in the source
Plasmodium berghei [20] = assay: Change in mean survival time for control (average 6.2 days) versus treated mice (Mus musculus) after 320 mg/kg subcutaneous dose
Plasmodium berghei [21] = assay: Change in mean survival time of Plasmodium berghei infected mice (Mus musculus) on 1.25 mg/kg subcutaneous dose
Plasmodium berghei [22] = assay: Change in mean survival time of Plasmodium berghei infected mice (Mus musculus) after 5 mg/kg subcutaneous dose
Plasmodium berghei [23] = assay: Difference in mean survival time of Plasmodium berghei infected mice (Mus musculus) after 10 mg/kg subcutaneous dose
Plasmodium berghei [24] = assay: Change in mean survival time of Plasmodium berghei infected mice (Mus musculus) after […] subcutaneous dose
Plasmodium berghei [25] = assay: Difference in mean survival time in mice (Mus musculus) (control = 6.2 days) after single 40mg/kg subcutaneous dose 72hr post infection
Plasmodium berghei [26] = assay: Change in mean survival time for control (average of 6.2 days) versus treated mice (Mus musculus) 72 hrs after 80 mg/kg subcutaneous dose
Plasmodium berghei [27] = assay: Change in mean survival time for control (average 6.2 days) versus treated mice (Mus musculus) 72 hrs after 640 mg/kg subcutaneous dose

Row | Compound | No. of mice cured (Plasmodium berghei [1]) | Delta MST (Plasmodium berghei [2]) [days] | Delta MST (Plasmodium berghei [4]) [days] | Delta MST (Plasmodium berghei [5]) [days] | Delta MST (Plasmodium berghei [6]) [days] | No. of mice cured (Mus musculus [7]) | ED30 (Plasmodium berghei [8]) [mg/kg] | Delta MST (Plasmodium berghei [9]) [days] | No. of mice cured (Mus musculus [10]) | Delta MST (Plasmodium berghei [11]) [days] | No. of mice cured (Plasmodium berghei [12]) | No. of mice cured (Mus musculus [13]) | No. of mice cured (Plasmodium berghei [14]) | Delta MST (Plasmodium berghei [15]) [days] | Delta MST (Plasmodium berghei [16]) | Delta MST (Plasmodium berghei [17]) [days] | Delta MST (Plasmodium berghei [18]) [days] | Delta MST (Plasmodium berghei [19]) [days] | Delta MST (Plasmodium berghei [20]) [days] | Delta MST (Plasmodium berghei [25]) [days] | further results
1 | CCN(CC)Cc1cc(Nc2ccnc3cc(Cl)ccc23)cc(-c2ccccc2Cl)c1O | 4 | 4.7 | 17.2 | 0.3 | 41.9 | 5 | 15.3 | 0.7 | 5 | 14.7 | 2 | 5 | 4 |  |  |  |  |  |  |  | Delta MST (Plasmodium berghei [3]): 41.9 days
2 | CCN(CC)Cc1cc(Nc2cc[n+]([O-])c3cc(Cl)ccc23)cc(-c2ccc(OC)c(OC)c2)c1O | 3 |  |  |  |  |  | 204 |  | 2 |  |  |  |  | 5.4 | 11.4 | 5 | 2.4 | 11.1 | 12.4 |  | 
3 | CCN(CC)Cc1cc(Nc2cc[n+]([O-])c3cc(Cl)ccc23)cc(-c2ccccc2C(F)(F)F)c1O | 5 |  |  |  |  |  | 56.1 |  | 5 |  |  |  | 4 | 15.5 | 24.7 days | 24.7 | 7.7 |  |  |  | Delta MST (Plasmodium berghei [21]): 0.5 days; Delta MST (Plasmodium berghei [22]): 0.7 days; Delta MST (Plasmodium berghei [23]): 4.1 days; Delta MST (Plasmodium berghei [24]): 0.1 days
4 | CC(C)(C)NCc1cc(Nc2ccnc3cc(Cl)ccc23)cc(-c2ccc(Cl)c(Cl)c2)c1O | 3 | 6.1 | 10.5 | 0.1 | 14.4 | 4 |  | 0.7 | 4 | 9.7 | 1 | 2 | 4 |  |  |  |  |  |  | 27.4 | Delta MST (Plasmodium berghei [3]): 13.4 days; Delta MST (Plasmodium berghei [26]): 30.4 days; Delta MST (Plasmodium berghei [27]): 16.4 days
5 | CCN(CC)Cc1cc(Nc2ccnc3cc(Cl)ccc23)cc(-c2c(F)cccc2F)c1O | 5 | 7.9 | 12.2 | 2.7 |  | 2 | 23.7 | 0.1 | 4 | 8.3 | 1 | 1 | 5 |  |  |  |  |  |  | 16.9 | Delta MST (Plasmodium berghei [26]): 24.1 days; Delta MST (Plasmodium berghei [27]): 36.8 days
6 | CCN(CC)Cc1cc(Nc2cc[n+]([O-])c3cc(Cl)ccc23)cc(-c2ccccc2OC)c1O | 1 |  |  |  |  |  | 170 |  | 1 |  |  |  | 2 | 6.9 | 8.9 days | 8.7 | 0.7 | 27.2 | 36.2 |  | 
7 | CCN(CC)Cc1cc(Nc2cc[n+]([O-])c3cc(Cl)ccc23)cc(-c2cccc3ccccc23)c1O |  |  |  |  |  |  | 14400 |  | 1 |  |  |  |  | 0.4 | 6.4 days | 3 | 0 | 12.9 | 1.6 |  | 
8 | CCN(CC)Cc1cc(Nc2cc[n+]([O-])c3cc(Cl)ccc23)cc(-c2cccc(F)c2)c1O | 3 |  |  |  |  | 2 | 33.7 |  | 1 |  |  |  | 3 | 22.8 | 29.6 days | 22.6 | 27.2 | 14.8 | 24.1 |  | Delta MST (Plasmodium berghei [21]): -0.1 days; Delta MST (Plasmodium berghei [22]): 4.5 days; Delta MST (Plasmodium berghei [24]): 0.5 days
9 | CN(C)Cc1cc(Nc2ccnc3cc(Cl)ccc23)cc(-c2ccc(Cl)cc2)c1O | 1 | 14.2 | 36.8 | 6 | 14.4 | 4 | 6.2 | 1.2 | 1 | 20.4 | 3 | 4 | 5 |  |  |  |  |  |  | 18.8 | Delta MST (Plasmodium berghei [26]): 45.4 days; Delta MST (Plasmodium berghei [27]): 18.7 days
